# Test results published in ChEMBL document CHEMBL1145132, “N-hydroxy-3-phenyl-2-propenamides as novel inhibitors of human histone deacetylase with in vivo antitumor activity: discovery of (2E)-N-hydroxy-3-[4-[[(2-hydroxyethyl)[2-(1H-indol-3-yl)ethyl]amino]methyl]phenyl]-2-propenamide (NVP-LAQ824)” (J Med Chem, 2003).
# Values joined by “and” are separate entries in the source; they are usually repeats but may differ in a detail not shown here. Equal values may be shown once.
# Columns and labels:
# Mus musculus [1] = test: Compound was tested in vivo for efficacy in athymic mice bearing HCT116 subcutaneous tumor xenografts at a dose of 50 mg/kg and change in the body weight of the mouse was evaluated; type: functional; conditions: route intravenous
# How it was run: (§1)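 Female outbred athymic nu/nu mice, ≈10⁶ HCT116 cells injected sc in right axillary region under anesthesia; treatment began when tumors ≈100 mm³ (day 13 post-implant), groups of eight balanced on tumor volume. Compound given iv as lactate salt in 10% DMSO/D5W, qd 5×/week for 15 doses. Individual body weights recorded once weekly; % change from start reported.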
# Mus musculus [2] = test: Compound was tested for efficacy in athymic mice bearing HCT116 subcutaneous tumor xenografts at a dose of 100 mg/kg and change in the body weight of the mouse was evaluated; type: functional; how it was run: as §1
# HCT-116 = test: Inhibitory activity against HCT116 human colon cell growth; type: functional, cell-based
# Mus musculus [3] = test: Ratio of the change in tumor volume of treated animals to the change in tumor volume of control animals at a dose of 50 mg/kg (A549 human lung carcinoma xenograft study); type: functional
# How it was run: (§2)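 A549 sc xenografts (≈10⁷ cells) in female athymic nude mice, eight per group, dosed from ≈100 mm³ tumors (day 20) iv as lactate salt in 10% DMSO/D5W qd 5×/week for 15 doses. Weekly tumor measurement; % T/C = treated over vehicle-control change in tumor volume; one-tailed Student's t-test.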
# Mus musculus [4] = test: Ratio of the change in tumor volume of treated animals to the change in tumor volume of control animals at a dose of 10 mg/kg (A549 human lung carcinoma xenograft study); type: functional; how it was run: as §2
# Mus musculus [5] = test: Compound was tested in vivo for efficacy in athymic mice bearing HCT116 subcutaneous tumor xenografts at a dose of 25 mg/kg and change in the body weight of the mouse was evaluated; type: functional
# Mus musculus [6] = test: Ratio of the change in tumor volume of treated animals to the change in tumor volume of control animals at a dose of 10 mg/kg; type: functional
# How it was run: (§3)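 HCT116 sc xenografts (≈10⁶ cells) in female athymic nude mice, eight per group, treated from ≈100 mm³ tumors with iv lactate salt in 10% DMSO/D5W qd 5×/week for 10 or 15 doses. Tumors measured weekly; % T/C = change in treated tumor volume over change in vehicle-control tumor volume; one-tailed Student's t-test.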
# Mus musculus [7] = test: Ratio of the change in tumor volume of treated animals to the change in tumor volume of control animals at a dose of 25 mg/kg; type: functional; how it was run: as §3
# Mus musculus [8] = test: Compound was tested in vivo for efficacy in A549 human lung carcinoma xenograft model at a dose of 25 mg/kg and change in the body weight of the mouse was evaluated; type: functional
# How it was run: (§4)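 Female outbred athymic nu/nu mice, ≈10⁷ A549 cells injected sc in right axillary region; treatment began ≈20 days post-implant at tumors ≈100 mm³, eight mice per group balanced on tumor volume. Dosing iv as lactate salt in 10% DMSO/D5W, qd 5×/week for 15 doses. Body weights recorded once weekly; % change reported.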
# Mus musculus [9] = test: Compound was tested in vivo for efficacy in A549 human lung carcinoma xenograft model at a dose of 100 mg/kg and change in the body weight of the mouse was evaluated; type: functional; how it was run: as §4
# Mus musculus [10] = test: Compound was tested in vivo for efficacy in A549 human lung carcinoma xenograft model at a dose of 10 mg/kg and change in the body weight of the mouse was evaluated; type: functional; how it was run: as §4
# Mus musculus [11] = test: Compound was tested in vivo for efficacy in athymic mice bearing HCT116 subcutaneous tumor xenografts at a dose of 100 mg/kg and change in the body weight of the mouse was evaluated; type: functional; conditions: route intravenous; how it was run: as §1
# Mus musculus [12] = test: Ratio of the change in tumor volume of treated animals to the change in tumor volume of control animals at a dose of 100 mg/kg (A549 human lung carcinoma xenograft study); type: functional; how it was run: as §2
# Mus musculus [13] = test: Compound was tested for maximum tolerated dose (MTD) that resulted in no deaths when administered intravenously for five days; type: functional
# How it was run: (§5)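 Athymic mice, four per group, dosed iv once daily for five consecutive days, up to a maximum of 200 mg/kg/day. Compound given as the lactate salt in 10% DMSO in 5% dextrose/water (final DMSO 10%). MTD taken as the highest dose that caused no deaths.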
# Mus musculus [14] = test: Ratio of the change in tumor volume of treated animals to the change in tumor volume of control animals at a dose of 25 mg/kg (A549 human lung carcinoma xenograft study); type: functional; how it was run: as §2
# NCI-H1299 = test: Inhibitory activity against H1299 human lung carcinoma cell growth; type: functional, cell-based
# Mus musculus [15] = test: Compound was tested in vivo for efficacy in athymic mice bearing HCT116 subcutaneous tumor xenografts at a dose of 10 mg/kg and change in the body weight of the mouse was evaluated; type: functional; conditions: route intravenous; how it was run: as §1
# Mus musculus [16] = test: Ratio of the change in tumor volume of treated animals to the change in tumor volume of control animals at a dose of 50 mg/kg; type: functional; how it was run: as §3
# Mus musculus [17] = test: Compound was tested in vivo for efficacy in A549 human lung carcinoma xenograft model at a dose of 50 mg/kg and change in the body weight of the mouse was evaluated; type: functional; how it was run: as §4
# Mus musculus [18] = test: Ratio of the change in tumor volume of treated animals to the change in tumor volume of control animals at a dose of 100 mg/kg; type: functional; conditions: 100 mg/kg; how it was run: as §3
# Mus musculus [19] = test: Ratio of the change in tumor volume of treated animals to the change in tumor volume of control animals at a dose of 40 mg/kg; type: functional; how it was run: as §3
# Mus musculus [20] = test: Compound was tested in vivo for maximum tolerated dose (MTD) that resulted in no deaths when administered intravenously for five days; type: functional; how it was run: as §5
# Mus musculus [21] = test: Compound was tested in vivo for efficacy in athymic mice bearing HCT116 subcutaneous tumor xenografts at a dose of 40 mg/kg and change in the body weight of the mouse was evaluated; type: functional; how it was run: as §1
# Histone deacetylase = test: Inhibitory activity against histone deacetylase (HDAC) enzyme obtained from H1299 human lung carcinoma cell lysates
compound,measurement,setting,value
O=C(/C=C/c1ccc(CN(CCO)CCc2c[nH]c3ccccc23)cc1)NO [DACINOSTAT],Body weight change,Mus musculus [1],2.3%
same,Body weight change,Mus musculus [2],-0.9%
same,IC50,HCT-116,10 nM
same,T/C,Mus musculus [3],15%
same,T/C,Mus musculus [4],32%
same,Body weight change,Mus musculus [5],0%
same,T/C,Mus musculus [6],55%
same,T/C,Mus musculus [7],38%
same,Body weight change,Mus musculus [8],-0.9%
same,Body weight change,Mus musculus [9],0.4%
same,Body weight change,Mus musculus [10],1.3%
same,Body weight change,Mus musculus [11],1.4%
same,T/C,Mus musculus [12],7%
same,MTD,Mus musculus [13],>200 mg/kg
same,T/C,Mus musculus [14],20%
same,IC50,NCI-H1299,150 nM
same,Body weight change,Mus musculus [15],2.7%
same,T/C,Mus musculus [16],27%
same,Body weight change,Mus musculus [17],-0.4%
same,T/C,Mus musculus [18],12% and 20%
O=C(/C=C/c1ccc(CN(CCc2c[nH]c3ccccc23)C2CCOCC2)cc1)NO,T/C,Mus musculus [19],32%
same,IC50,HCT-116,6 nM
same,MTD,Mus musculus [20],40 mg/kg
same,Body weight change,Mus musculus [21],0.1%
same,IC50,Histone deacetylase,10 nM
same,IC50,NCI-H1299,40 nM
